{"source": "ChEMBL document CHEMBL3352171", "about": "“Synthesis and biological evaluation of andrographolide analogues as anti-cancer agents” (Eur J Med Chem, 2014)", "key": {"[1]": {"test_system": "HEK293", "assay": "Induction of apoptosis in HEK293 cells at 20 uM after 48 hrs by propidium iodide staining based flow cytometry (reference value: 24.26 +/- 0.8%)", "type": "functional, Homo sapiens"}, "[2]": {"target": "T1, Nuclear factor NF-kappa-B complex (Homo sapiens) (UniProt Q00653+P19838+Q04206)", "T1 sequence (P19838 whole entry, looked up)": "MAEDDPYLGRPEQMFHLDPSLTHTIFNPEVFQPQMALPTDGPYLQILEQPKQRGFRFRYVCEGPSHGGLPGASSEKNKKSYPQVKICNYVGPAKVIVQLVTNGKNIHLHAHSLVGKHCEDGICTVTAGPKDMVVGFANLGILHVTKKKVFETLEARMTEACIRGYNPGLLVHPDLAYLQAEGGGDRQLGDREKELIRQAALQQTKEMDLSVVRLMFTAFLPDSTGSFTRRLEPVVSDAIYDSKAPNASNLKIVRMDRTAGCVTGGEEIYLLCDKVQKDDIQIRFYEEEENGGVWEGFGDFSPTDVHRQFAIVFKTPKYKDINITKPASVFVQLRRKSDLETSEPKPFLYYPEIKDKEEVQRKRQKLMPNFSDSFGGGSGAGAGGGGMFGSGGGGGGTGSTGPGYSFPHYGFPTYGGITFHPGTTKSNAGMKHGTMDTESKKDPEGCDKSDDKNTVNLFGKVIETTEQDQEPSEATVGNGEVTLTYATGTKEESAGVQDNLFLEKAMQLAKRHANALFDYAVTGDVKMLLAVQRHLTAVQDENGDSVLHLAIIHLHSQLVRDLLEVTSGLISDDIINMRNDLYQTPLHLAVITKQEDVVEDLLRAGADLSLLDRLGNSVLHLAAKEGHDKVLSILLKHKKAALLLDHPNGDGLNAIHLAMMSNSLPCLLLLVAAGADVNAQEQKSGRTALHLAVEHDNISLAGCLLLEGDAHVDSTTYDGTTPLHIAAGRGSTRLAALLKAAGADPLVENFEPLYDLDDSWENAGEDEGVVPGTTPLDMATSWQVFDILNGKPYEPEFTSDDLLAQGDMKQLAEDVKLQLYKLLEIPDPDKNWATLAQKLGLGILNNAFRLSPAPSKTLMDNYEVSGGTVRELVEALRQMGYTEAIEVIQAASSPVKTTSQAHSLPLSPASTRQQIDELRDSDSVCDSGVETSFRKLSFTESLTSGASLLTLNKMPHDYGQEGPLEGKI", "T1 sequence (Q00653 whole entry, looked up)": "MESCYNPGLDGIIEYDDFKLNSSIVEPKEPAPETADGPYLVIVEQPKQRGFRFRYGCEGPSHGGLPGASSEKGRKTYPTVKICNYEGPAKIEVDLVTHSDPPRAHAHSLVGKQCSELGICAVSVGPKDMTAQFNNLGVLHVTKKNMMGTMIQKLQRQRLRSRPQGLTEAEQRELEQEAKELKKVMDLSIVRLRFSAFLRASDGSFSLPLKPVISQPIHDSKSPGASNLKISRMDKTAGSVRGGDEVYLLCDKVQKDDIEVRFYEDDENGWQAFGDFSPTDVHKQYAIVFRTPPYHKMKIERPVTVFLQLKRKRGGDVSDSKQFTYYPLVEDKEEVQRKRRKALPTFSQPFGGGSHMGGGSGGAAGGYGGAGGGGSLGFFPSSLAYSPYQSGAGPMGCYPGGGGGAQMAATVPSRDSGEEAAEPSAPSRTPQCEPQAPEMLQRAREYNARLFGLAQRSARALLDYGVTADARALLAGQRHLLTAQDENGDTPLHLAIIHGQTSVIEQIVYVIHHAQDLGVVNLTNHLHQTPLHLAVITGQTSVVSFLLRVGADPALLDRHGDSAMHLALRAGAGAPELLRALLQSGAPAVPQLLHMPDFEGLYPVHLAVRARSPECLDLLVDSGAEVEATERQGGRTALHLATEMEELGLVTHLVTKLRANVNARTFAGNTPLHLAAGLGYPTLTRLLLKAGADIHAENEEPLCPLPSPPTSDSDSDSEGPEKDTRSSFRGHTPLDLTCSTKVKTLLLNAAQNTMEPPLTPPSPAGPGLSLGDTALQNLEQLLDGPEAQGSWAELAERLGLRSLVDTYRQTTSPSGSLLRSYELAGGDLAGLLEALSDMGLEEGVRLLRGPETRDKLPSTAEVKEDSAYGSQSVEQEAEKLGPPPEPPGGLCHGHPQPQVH", "T1 sequence (Q04206 whole entry, looked up)": "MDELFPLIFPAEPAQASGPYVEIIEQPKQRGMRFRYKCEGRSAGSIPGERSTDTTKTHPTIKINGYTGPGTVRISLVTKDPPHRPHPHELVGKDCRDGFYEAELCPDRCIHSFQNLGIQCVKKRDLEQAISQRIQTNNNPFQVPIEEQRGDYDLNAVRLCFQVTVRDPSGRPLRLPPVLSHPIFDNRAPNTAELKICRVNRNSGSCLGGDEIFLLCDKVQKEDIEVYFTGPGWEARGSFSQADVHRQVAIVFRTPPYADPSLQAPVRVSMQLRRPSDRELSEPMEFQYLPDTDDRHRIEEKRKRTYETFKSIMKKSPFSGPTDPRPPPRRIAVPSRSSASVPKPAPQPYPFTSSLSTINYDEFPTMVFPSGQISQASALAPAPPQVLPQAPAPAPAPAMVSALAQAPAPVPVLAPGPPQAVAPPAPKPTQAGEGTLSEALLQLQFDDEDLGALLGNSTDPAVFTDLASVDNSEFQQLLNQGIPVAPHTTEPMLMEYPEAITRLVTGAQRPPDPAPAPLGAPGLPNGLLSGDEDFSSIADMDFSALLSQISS", "assay": "Inhibition of NFkappaB (unknown origin) expressed in HEK293 cells assessed as reduction in transcriptional activity at 5 uM after 48 hrs by luciferase reporter gene assay", "type": "cell-based", "method_in_brief": "(§1)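 HEK-293 at 70% confluence transfected by calcium phosphate with NF-kB luciferase ([…]) and b-Gal ([…]) plasmids, 6–8 h, then fresh serum medium 12 h; treated 48 h, lysed, luciferase read and normalized to b-galactosidase. Three independent experiments.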"}, "[3]": {"assay": "Drug hydrolysis in pH 7.4 PBS buffer assessed as first order rate constant for andrographolide formation by HPLC method", "type": "physicochemical", "method_in_brief": "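Compound in PBS pH 7.4 without enzyme; unreacted parent quantified by HPLC at time intervals. Decay fitted to first-order rate equation to give rate constant and half-life.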"}, "[4]": {"test_system": "HEK293", "assay": "Induction of apoptosis in HEK293 cells at 10 uM after 48 hrs by propidium iodide staining based flow cytometry (reference value: 24.26 +/- 0.8%)", "type": "functional, Homo sapiens"}, "[5]": {"test_system": "HEK293", "assay": "Increase in p53 expression in HEK293 cells at LC50 level after 48 hrs by Western blot method", "type": "functional, cell-based", "settings": "Homo sapiens"}, "[6]": {"test_system": "HEK293", "assay": "Induction of cell cycle arrest in HEK293 cells assessed as accumulation at G2/M phase at 15 uM after 48 hrs by propidium iodide staining based flow cytometry (reference value: 2.63 +/- 0.7%)", "type": "functional, Homo sapiens"}, "[7]": {"test_system": "HEK293", "assay": "Induction of apoptosis in HEK293 cells assessed as apoptotic nuclei formation at 5 uM after 48 hrs by DAPI staining based fluorescence microscopy", "type": "functional, cell-based", "settings": "Homo sapiens"}, "[8]": {"test_system": "HEK293", "assay": "Induction of cell cycle arrest in HEK293 cells assessed as accumulation at S phase at 15 uM after 48 hrs by propidium iodide staining based flow cytometry (reference value: 19.9 +/- 0.5%)", "type": "functional, Homo sapiens"}, "[9]": {"test_system": "Calf thymus DNA", "assay": "Binding affinity to calf thymus DNA at 3.33 to 20 uM after 2 hrs by UV-visible absorption spectroscopy", "type": "nucleic-acid assay", "settings": "Bos taurus", "method_in_brief": "(§2)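 CT-DNA at fixed […] in 50 mM Tris-HCl/NaCl pH 7.5, incubated with compound for 2 h at 37 °C, scanned 200–400 nm after dilution. Spectra normalized at 230 nm. Fraction bound q from absorbance near 260 nm; Boltzmann fit, Kb as reciprocal of half-saturation concentration.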"}, "[10]": {"test_system": "HEK293", "assay": "Induction of cell cycle arrest in HEK293 cells assessed as accumulation at S phase at 20 uM after 48 hrs by propidium iodide staining based flow cytometry (reference value: 19.9 +/- 0.5%)", "type": "functional, Homo sapiens"}, "[11]": {"test_system": "HEK293", "assay": "Induction of cell cycle arrest in HEK293 cells assessed as accumulation at S phase at 5 uM after 48 hrs by propidium iodide staining based flow cytometry (reference value: 19.9 +/- 0.5%)", "type": "functional, Homo sapiens"}, "[12]": {"test_system": "HEK293", "assay": "Induction of apoptosis in HEK293 cells at 20 uM after 48 hrs by propidium iodide staining based flow cytometry relative to untreated control", "type": "functional, Homo sapiens"}, "[13]": {"test_system": "HEK293", "assay": "Increase in Bax expression in HEK293 cells at LC50 level after 48 hrs by Western blot method", "type": "functional, cell-based", "settings": "Homo sapiens"}, "[14]": {"test_system": "HEK293", "assay": "Reduction in NFkappaB expression in p53 deficient HEK293 cells at LC50 level after 48 hrs by Western blot method", "type": "functional, cell-based", "settings": "Homo sapiens"}, "[15]": {"test_system": "Calf thymus DNA", "assay": "Binding affinity to calf thymus DNA assessed as reduction of DNA absorption band at 260 nanometer at 3.33 to 20 uM after 2 hrs by UV-visible absorption spectroscopy", "type": "nucleic-acid assay", "settings": "Bos taurus", "method_in_brief": "as §2"}, "[16]": {"target": "T1, Nuclear factor NF-kappa-B complex (Homo sapiens)", "assay": "Inhibition of NFkappaB (unknown origin) expressed in HEK293 cells assessed as reduction in transcriptional activity after 48 hrs by luciferase reporter gene assay", "type": "cell-based", "method_in_brief": "as §1"}, "[17]": {"assay": "Hydrolysis half life in pH 7.4 PBS buffer assessed as andrographolide formation by HPLC method", "type": "physicochemical"}, "[18]": {"test_system": "HEK293", "assay": "Induction of cell cycle arrest in HEK293 cells assessed as accumulation at G1 phase at 20 uM after 48 hrs by propidium iodide staining based flow cytometry (reference value: 53.21 +/- 0.8%)", "type": "functional, Homo sapiens"}, "[19]": {"test_system": "HEK293", "assay": "Induction of cell cycle arrest in HEK293 cells assessed as accumulation at G1 phase at 15 uM after 48 hrs by propidium iodide staining based flow cytometry (reference value: 53.21 +/- 0.8%)", "type": "functional, Homo sapiens"}, "[20]": {"organism": "Bos taurus", "assay": "Induction of conformational changes in calf thymus DNA assessed as B-DNA conformation changes at 100 uM after 2 hrs by CD spectroscopy"}, "[21]": {"test_system": "MCF7", "assay": "Cytotoxicity against human MCF7 cells after 48 hrs by MTT assay", "type": "functional", "settings": "MCF7, 48 h, read-out: LC50 (the source's name)", "method_in_brief": "(§3)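 Cells seeded at 10,000 per well and exposed to increasing compound concentrations for 48 h. After a PBS wash, MTT (2.5 mg/mL) was added for 6 h at 37 °C, then detergent (10% NP-40, 4 mM HCl), and absorbance was read at 570 nm. LC50 is the concentration causing 50% cell death. Values are means of three independent experiments.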"}, "[22]": {"test_system": "HEK293", "assay": "Increase in PARP cleavage in p53 deficient HEK293 cells at LC50 level after 48 hrs by Western blot method", "type": "functional, cell-based", "settings": "Homo sapiens"}, "[23]": {"test_system": "HEK293", "assay": "Reduction in Bcl-xL expression in p53 deficient HEK293 cells at LC50 level after 48 hrs by Western blot method", "type": "functional, cell-based", "settings": "Homo sapiens"}, "[24]": {"assay": "Cytotoxicity against human MCF10A cells after 48 hrs by MTT assay", "type": "cell-based", "settings": "mcf-10a", "method_in_brief": "as §3"}, "[25]": {"test_system": "HEK293", "assay": "Induction of cell cycle arrest in HEK293 cells assessed as accumulation at S phase at 10 uM after 48 hrs by propidium iodide staining based flow cytometry (reference value: 19.9 +/- 0.5%)", "type": "functional, Homo sapiens"}, "[26]": {"test_system": "HEK293", "assay": "Reduction in NFkappaB expression in HEK293 cells at LC50 level after 48 hrs by Western blot method", "type": "functional, cell-based", "settings": "Homo sapiens"}, "[27]": {"test_system": "HEK293", "assay": "Reduction in Bcl-xL expression in HEK293 cells at LC50 level after 48 hrs by Western blot method", "type": "functional, cell-based", "settings": "Homo sapiens"}, "[28]": {"test_system": "HEK293", "assay": "Induction of cell cycle arrest in HEK293 cells assessed as accumulation at G1 phase at 5 uM after 48 hrs by propidium iodide staining based flow cytometry (reference value: 53.21 +/- 0.8%)", "type": "functional, Homo sapiens"}, "[29]": {"assay": "Retention time of the compound by HPLC method", "type": "physicochemical"}, "[30]": {"test_system": "HEK293", "assay": "Increase in Bax expression in p53 deficient HEK293 cells at LC50 level after 48 hrs by Western blot method", "type": "functional, cell-based", "settings": "Homo sapiens"}, "[31]": {"test_system": "HEK293", "assay": "Increase in caspase-3 expression in HEK293 cells at LC50 level after 48 hrs by immunocytochemistry", "type": "functional, cell-based", "settings": "Homo sapiens"}, "[32]": {"test_system": "HEK293", "assay": "Induction of cell cycle arrest in HEK293 cells assessed as accumulation at G2/M phase at 5 uM after 48 hrs by propidium iodide staining based flow cytometry (reference value: 2.63 +/- 0.7%)", "type": "functional, Homo sapiens"}, "[33]": {"test_system": "HEK293", "assay": "Cytotoxicity against HEK293 cells after 48 hrs by MTT assay", "type": "functional", "settings": "Homo sapiens, HEK293, 48 h; read-out: LC50 (the source's name)", "method_in_brief": "as §3"}, "[34]": {"test_system": "HEK293", "assay": "Induction of cell cycle arrest in HEK293 cells assessed as accumulation at G1 phase at 10 uM after 48 hrs by propidium iodide staining based flow cytometry (reference value: 53.21 +/- 0.8%)", "type": "functional, Homo sapiens"}}, "note": "Activity calls are given as the source filed them. No cut-off for these calls is given here."}
{"compound": "C=C1CC[C@@H]2[C@](C)(CO)[C@H](O)CC[C@@]2(C)[C@@H]1C/C=C1/C(=O)OC[C@H]1OC(=O)CI", "values": [{"measurement": "Activity", "setting": "[1]", "value": 89.69, "unit": "%"}, {"measurement": "fold change (FC)", "setting": "[2]", "value": 5}, {"measurement": "K", "setting": "[3]", "value": 0.02, "unit": "min⁻¹"}, {"measurement": "Activity", "setting": "[4]", "value": 74.03, "unit": "%"}, {"measurement": "Activity", "setting": "[5]", "value": "Active"}, {"measurement": "Activity", "setting": "[6]", "value": 1.28, "unit": "%"}, {"measurement": "Activity", "setting": "[7]", "value": "Active"}, {"measurement": "Activity", "setting": "[8]", "value": 5.67, "unit": "%"}, {"measurement": "Kb", "setting": "[9]", "value": 2.5, "unit": "×10⁵ /M"}, {"measurement": "Activity", "setting": "[10]", "value": 1.66, "unit": "%"}, {"measurement": "Activity", "setting": "[11]", "value": 9.21, "unit": "%"}, {"measurement": "fold change (FC)", "setting": "[12]", "value": ">5"}, {"measurement": "Activity", "setting": "[13]", "value": "Active"}, {"measurement": "Activity", "setting": "[14]", "value": "inactive"}, {"measurement": "Activity", "setting": "[15]", "value": "Active"}, {"measurement": "inhibition", "setting": "[16]", "value": "Dose-dependent effect"}, {"measurement": "t1/2", "setting": "[17]", "value": 35, "unit": "min"}, {"measurement": "Activity", "setting": "[18]", "value": 7.96, "unit": "%"}, {"measurement": "Activity", "setting": "[19]", "value": 14.8, "unit": "%"}, {"measurement": "Activity", "setting": "[20]", "value": "inactive"}, {"measurement": "CC50", "setting": "[21]", "value": 6, "unit": "µM"}, {"measurement": "Activity", "setting": "[22]", "value": "inactive"}, {"measurement": "Activity", "setting": "[23]", "value": "inactive"}, {"measurement": "LC50", "setting": "[24]", "value": "> 40", "unit": "µM"}, {"measurement": "Activity", "setting": "[25]", "value": 7.57, "unit": "%"}, {"measurement": "Activity", "setting": "[26]", "value": "Active"}, {"measurement": "Activity", "setting": "[27]", "value": "Active"}, {"measurement": "Activity", "setting": "[28]", "value": 24.77, "unit": "%"}, {"measurement": "Retention_time", "setting": "[29]", "value": 26.9, "unit": "min"}, {"measurement": "Activity", "setting": "[30]", "value": "inactive"}, {"measurement": "Activity", "setting": "[31]", "value": "Active"}, {"measurement": "Activity", "setting": "[32]", "value": 2.14, "unit": "%"}, {"measurement": "CC50", "setting": "[33]", "value": 8, "unit": "µM"}, {"measurement": "Activity", "setting": "[34]", "value": 15.6, "unit": "%"}]}
